# Screening results deposited in PubChem BioAssay by Sanford-Burnham Center for Chemical Genomics.
# An excerpt weighted towards active compounds, which were near 1.2% of everything screened.
# PfG6PD inh: PfG6PD (Plasmodium falciparum) enzyme inhibition. PfGluPho enzyme, NADPH resazurin-diaphorase fluorescence. inhibition, % at 20 µM. actives 0.78% (n = 350,000);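 active means inhibition reaching at least a set limit at 20 µM in the primary screen, cut at about 59% in these data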;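 further: 0% = DMSO wells with substrate and 100% = DMSO wells lacking glucose-6-phosphate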
# G6PDH counter: counter-screen for G6PDH assay hits: L. mesenteroides G6PDH inhibition | Purified L. mesenteroides G6PDH, diaphorase/resazurin coupled fluorescence, 45 min | actives 0.12% (n = 200,000) | inhibition, % at 5 µM | AID 1020; in the data active means inhibition above about 50%
# Diaphorase inh: counter-screen for diaphorase-based assays: diaphorase inhibitors and chemical oxidizers; diaphorase resazurin-to-resorufin fluorescence, NADH, 16 min; bacterial (C. kluyveri) enzyme, not human; inhibition, % at 20 µM; actives 0.69% (n = 190,000);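 active means primary screen inhibition at 20 µM above a set limit, cut at about 50% in these data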;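 further: plate controls were DMSO with full reaction for no effect and wells lacking NADH for full effect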
#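 Assay system – diaphorase enzyme from Clostridium kluyveri · Amount – diaphorase 0.14 U/mL (working solution) · Times – reaction incubation of 16 min at room temperature · Controls – No-NADH positive control and DMSO neutral control · Signal – resorufin fluorescence 544/590 nm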
# Diaphorase act: diaphorase activation or chemical reduction counter-screen. Diaphorase/resazurin coupled assay, resorufin fluorescence, 16 min; active compounds read high; 1 = vehicle wells, 0 = NADH-free wells. activation factor at 20 µM. AID 1229. actives 0.005% (n = 190,000);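 active means diaphorase activity raised at least twofold by the compound at 20 µM; inactive means activation factor below 2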
#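 Material: Clostridium kluyveri diaphorase, purified enzyme; Quantity: enzyme 0.07 U/mL final; Medium: HEPES pH 7.4 buffer with MgCl2 and Tween 20; Dosing: single compound dose of 20 µM, 1% DMSO final; Schedule: 16 min reaction at room temperature; Measured by: red resorufin fluorescence at 544/590 nm excitation/emission.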
# HKDC1 inhibitor: inhibitors of human hexokinase HKDC1; recombinant HKDC1, G6PDH/diaphorase resazurin coupled fluorescence; Q2TB90; actives 0.16% (n = 340,000); inhibition, % at 20 µM; AID 493160;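 active means inhibition above about 35% when tested at 20 µM, limit read from the data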;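 further: plate controls were DMSO wells with enzyme for no effect and DMSO wells lacking enzyme for full effect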
# Target sequence (Q2TB90 whole entry, looked up): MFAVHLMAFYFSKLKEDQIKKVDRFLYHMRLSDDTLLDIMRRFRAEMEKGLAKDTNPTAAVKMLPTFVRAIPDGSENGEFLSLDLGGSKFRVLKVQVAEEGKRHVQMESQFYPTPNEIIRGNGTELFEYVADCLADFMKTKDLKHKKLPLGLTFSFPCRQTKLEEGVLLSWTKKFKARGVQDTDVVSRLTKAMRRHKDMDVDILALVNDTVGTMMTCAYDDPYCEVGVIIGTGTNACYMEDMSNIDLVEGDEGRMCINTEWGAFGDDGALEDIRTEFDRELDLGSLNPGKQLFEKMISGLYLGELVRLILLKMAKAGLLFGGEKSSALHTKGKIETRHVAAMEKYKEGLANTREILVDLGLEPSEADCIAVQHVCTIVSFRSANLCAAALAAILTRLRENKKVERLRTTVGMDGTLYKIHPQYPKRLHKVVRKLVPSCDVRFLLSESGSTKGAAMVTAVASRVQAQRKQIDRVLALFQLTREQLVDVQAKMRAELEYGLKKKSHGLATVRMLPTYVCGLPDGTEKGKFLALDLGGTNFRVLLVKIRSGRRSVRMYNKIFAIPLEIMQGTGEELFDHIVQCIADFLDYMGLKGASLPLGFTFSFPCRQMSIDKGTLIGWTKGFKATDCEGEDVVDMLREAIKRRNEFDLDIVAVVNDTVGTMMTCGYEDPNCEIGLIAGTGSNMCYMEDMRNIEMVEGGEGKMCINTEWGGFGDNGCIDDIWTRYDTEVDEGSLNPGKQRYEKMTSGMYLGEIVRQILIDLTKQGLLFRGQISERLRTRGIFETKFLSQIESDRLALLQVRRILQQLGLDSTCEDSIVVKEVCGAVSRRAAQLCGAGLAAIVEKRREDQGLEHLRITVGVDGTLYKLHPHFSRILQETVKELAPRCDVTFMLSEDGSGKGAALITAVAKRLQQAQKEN
#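 Test system: Recombinant HKDC1 (HK5) hexokinase enzyme, produced in-house | Input: HKDC1 at 5 µg/mL | Buffer or medium: Tris pH 8.0 buffer with MgCl2, Tween-20, BSA, BME | Schedule: 90 min reaction incubation at room temperature, dark | Technique: Resazurin-to-resorufin fluorescence via G6PDH and diaphorase coupling, 525/613 nm | Controls: DMSO wells with and without enzyme mix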
# PfG6PD confirm: confirmation of Plasmodium falciparum G6PD inhibitors | shares compounds with PfG6PD inh | recombinant PfGluPho, NADPH-diaphorase-resazurin fluorescence | inhibition, % at 20 µM | actives 34% (n = 2,400) | AID 504753;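 active means inhibition of at least 50% at 20 µM in any single replicate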;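 further: 0% = DMSO with substrate and 100% = DMSO lacking glucose-6-phosphate substrate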
# Diaphorase 10uM: inhibits diaphorase or oxidizes, flagging false PfG6PD hits; shares compounds with PfG6PD inh; diaphorase-coupled resazurin reduction, fluorescence, NADPH 10 uM; inhibition, % at 20 µM; actives 39% (n = 820);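 active means average inhibition reaching 50% or more with the compound at 20 µM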;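 further: resorufin red fluorescence formed as diaphorase reduces resazurin using NADPH; 0% = DMSO with enzyme and 100% = DMSO without enzyme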
# Diaph ctr 30uM: diaphorase inhibition or oxidation at 30 uM NADPH; shares compounds with PfG6PD inh; Diaphorase/resazurin coupled assay, resorufin fluorescence; AID 504863; inhibition, % at 20 µM; actives 29% (n = 820);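 active means inhibition averaging 50% or more, tested at 20 µM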;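 further: 0% = DMSO with enzyme and 100% = DMSO wells lacking diaphorase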
# * hit, by the source's call; . = not tested or not shown.
SMILES,PfG6PD inh,G6PDH counter,Diaphorase inh,Diaphorase act,HKDC1 inhibitor,PfG6PD confirm,others
O=C(NCc1ccccc1F)C1CC(=O)N(Cc2ccco2)C1 (configuration not stated),-5,.,.,.,.,.,
Oc1ccccc1C1=NC(c2ccccc2)NC(c2ccccc2)C1 (configuration not stated),-2,.,.,.,.,.,
O=C(CCN1C(=O)C2C3C=CC(C4CC34)C2C1=O)Oc1ccc(Br)cc1 (configuration not stated),-7,2,11,0.9,-5,.,
CCCCn1c(SCC(=O)NC2CC2)nc2cc(C(=O)OC)ccc2c1=O,18,.,.,.,.,.,
CCOC(=O)C1=C(CSc2nc(-c3ccncc3)ccc2C#N)OC(N)=C(C#N)C1c1ccc(OC)cc1 (configuration not stated),59*,9,14,0.9,11,10,
COC(=O)CCC(=O)OC1(C)C(=O)C=C2C=C(C3CC3)N(CCCOC(C)C)C=C2C1=O (configuration not stated),68*,.,.,.,20,23,
CCOC(=O)c1c(NC(=O)C(Sc2ccccc2)c2ccccc2)sc(C(=O)N(C)C)c1C (configuration not stated),79*,-12,0,1,-5,0,
NC(=O)c1sc2nc(N3CCOCC3)c3c(c2c1N)CCCC3,66*,5,32,0.7,11,12,
CN(C)/C=C1/Oc2c(ccc3ccccc23)C1=O,2,3,32,0.7,7,.,
O=S(=O)(c1ccccc1)N1CCN(S(=O)(=O)c2ccccc2)c2ccccc21,112*,.,.,.,4,45,
CCOc1ccccc1NC(=S)Nn1cnnc1,62*,.,.,.,-7,30,
COc1cc(C(=O)O/N=C2/C=C(C)C(=O)C=C2C)cc(OC)c1OC,61*,21,27,0.7,4,57*,Diaphorase 10uM=27;Diaph ctr 30uM=8
Cc1cc(NC(=O)CN2CCN(S(=O)(=O)c3ccc(Cl)cc3)CC2)no1,3,-1,9,0.9,6,.,
O=C(CSc1nc2cc([N+](=O)[O-])ccc2n1-c1ccccc1)NCc1ccc2c(c1)OCO2,68*,-15,0,1,-7,-6,
COc1ccc(S(=O)(=O)N2CCC(C(=O)N[C@H](C(=O)NCc3ccccc3)C(C)C)CC2)cc1,-23,.,.,.,.,.,
Cc1ccc(NC(=O)c2cc(C)n(-c3ccccc3)c2C)cc1,95*,-5,14,0.9,-6,53*,Diaphorase 10uM=53*;Diaph ctr 30uM=34
COc1ccc(-c2nc3ccc([N+](=O)[O-])cc3[nH]2)cc1,110*,15,12,0.9,-4,46,
O=C(O)C1C2CCC(O2)C1C(=O)Nc1ccccc1Br (configuration not stated),9,.,.,.,-3,.,
O=[N+]([O-])c1cccnc1-n1cnc2ccccc21,5,6,7,0.9,8,.,
COc1ccc(-c2cn3cc(C)ccc3n2)cc1Br,103*,4,5,0.9,15,54*,Diaphorase 10uM=45;Diaph ctr 30uM=30
Cc1ccc(S(=O)(=O)N2CCN(C(=O)CN3CCN(c4ccc(O)cc4)CC3)CC2)cc1,64*,.,.,.,2,25,
Cc1ccc(Cc2c(-c3ccc(Cl)cc3)nc3ccc(Br)cn23)cc1,67*,.,.,.,.,-13,
CC1=C(C)CS(=O)N(S(=O)(=O)c2ccccc2)C1 (configuration not stated),55,10,16,0.8,1,.,
COc1ccc(S(=O)(=O)N2CCOCC2)cc1NC(=O)c1ccc(SC)cc1OC,-6,.,.,.,.,.,
NC(=O)Cc1ccc(OCc2nn[nH]n2)cc1,-21,.,.,.,.,.,
COc1ccc(C(=O)NNC(=S)NC(=O)c2cccnc2)cc1,-4,13,38,0.6,1,.,
